# ChEMBL document CHEMBL4837218, “Synthesis and in vitro antitumour activity of 4(R)-methyl-3-O-phosphonomethyl-α-l-threose nucleosides” (Eur J Med Chem, 2021)
# Active and inactive are the calls of the source. The calls are words filed in the database; no cut-off is given here.
# Tests used:
# [1] = tested on: MDA-MB-231; assay: Cell cycle arrest in human MDA-MB-231 cells assessed as accumulation at S phase at 9 uM measured after 48 hrs by propidium iodide staining based flow cytometry (reference value: 35.54 %); format: functional
# [2] = tested on: MCF7; assay: Induction of apoptosis in human MCF7 cells assessed as early apoptotic cells at 2 uM measured after 48 hrs by Annexin V-FITC/propidium iodide staining based flow cytometric analysis (reference value: 3 %); format: functional
# [3] = tested on: MDA-MB-231; assay: Induction of mitochondrial membrane potential loss in human MDA-MB-231 cells assessed as red fluorescence intensity at 9 uM measured after 48 hrs by JC1 staining-based flow cytometry analysis (reference value: 99.2 %); format: functional
# [4] = tested on: MDA-MB-231; assay: Induction of DNA damage in human MDA-MB-231 cells assessed as increase in Chk2 protein expression at 3 to 9 uM measured after 48 hrs by western blot analysis; format: functional, cell-based; conditions: dose 3-9 µM
# Procedure, shortened: (§1)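 Cells exposed to graded concentrations for 48 h, then proteins extracted. Run on SDS-PAGE (5–15% gels) and transferred to nitrocellulose. Blocked 2 h in 5% nonfat milk in PBS/0.1% Tween 20, primary antibody overnight at 4 °C, biotin-conjugated secondary 1 h. Visualized on X-ray film with densitometric quantitation; three independent experiments.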
# [5] = tested on: MDA-MB-231; assay: Induction of mitochondrial membrane potential loss in human MDA-MB-231 cells assessed as green fluorescence intensity at 3 uM measured after 48 hrs by JC1 staining-based flow cytometry analysis (reference value: 0.8 %); format: functional
# [6] = tested on: MDA-MB-231; assay: Induction of apoptosis in human MDA-MB-231 cells assessed as increase in cleaved PARP protein expression at 9 uM measured after 48 hrs in presence of cdc25c inhibitor, NSC663284 by western blot analysis; format: functional, cell-based
# Procedure, shortened: (§2)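 Four arms per cell line: untreated, test compound, 0.3 µM NSC663284 alone, and combination. Proteins harvested after 48 h and resolved by SDS-PAGE on 5–15% gels, transferred to nitrocellulose. Blocked 2 h in milk/PBS-Tween, primary antibodies overnight at 4 °C, biotin-conjugated secondary. Read on X-ray film with densitometry.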
# [7] = tested on: MDA-MB-231; assay: Inhibition of colony formation in human MDA-MB-231 cells incubated for 24 hrs followed by medium removal and measured after 7 days by crystal violet staining based assay; format: functional, cell-based; conditions: dose 3-9 µM
# Procedure, shortened: (§3)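 Cells seeded at 1 × 10³ per well in six-well plates and left overnight. Compound (DMSO solution) given in fresh medium for 24 h, then medium removed and plates grown another 7 days. Colonies washed with PBS, fixed in 4% paraformaldehyde 30 min, stained with 0.1% crystal violet 30 min, photographed and counted.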
# [8] = tested on: MCF7; assay: Induction of apoptosis in human MCF7 cells assessed as increase in Bax to Bcl2 ratio at 1 to 4 uM measured after 48 hrs by western blot analysis; format: functional, cell-based; conditions: dose 1-4 µM
# Procedure, shortened: (§4)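 MCF-7 and MDA-MB-231 breast cancer cells treated 48 h with a concentration series, then lysed for protein. SDS-PAGE on 5–15% gels, transfer to nitrocellulose. Blocked 2 h in 5% nonfat milk/PBS-0.1% Tween 20, primary antibodies overnight at 4 °C, biotin-conjugated secondary 1 h. X-ray film detection with densitometric quantification.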
# [9] = tested on: MCF7; assay: Induction of apoptosis in human MCF7 cells assessed as increase in cleaved caspase 7 protein expression at 4 uM measured after 48 hrs in presence of cdc25c inhibitor, NSC663284 by western blot analysis; format: functional, cell-based; procedure, shortened: as §2
# [10] = tested on: MDA-MB-231; assay: Induction of G2/M phase cell cycle arrest in human MDA-MB-231 cells assessed as increase in Cdc25c protein expression at 3 to 9 uM measured after 48 hrs by western blot analysis; format: functional, cell-based; conditions: dose 3-9 µM
# [11] = tested on: MDA-MB-231; assay: Cell cycle arrest in human MDA-MB-231 cells assessed as accumulation at G1 phase at 6 uM measured after 48 hrs by propidium iodide staining based flow cytometry (reference value: 46.28 %); format: functional
# [12] = tested on: MDA-MB-231; assay: Induction of apoptosis in human MDA-MB-231 cells assessed as increase in cleaved PARP protein expression at 3 to 9 uM measured after 48 hrs by western blot analysis; format: functional, cell-based; conditions: dose 3-9 µM; procedure, shortened: as §4
# [13] = tested on: MCF7; assay: Inhibition of PI3K/AKT signalling pathway in human MCF7 cells assessed as downregulation of 85ap-PI3K expression at 1 to 4 uM measured after 48 hrs by Western blot analysis; format: cell-based; conditions: dose 1-4 µM
# Procedure, shortened: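 After 48 h exposure to compound at several concentrations, cells collected and proteins extracted. SDS-PAGE on 5–15% gels, transfer to nitrocellulose, blocking 2 h in 5% nonfat milk in PBS/0.1% Tween 20, primary antibodies overnight at 4 °C, biotin-conjugated secondary 1 h. Detection on X-ray film; band densitometry.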
# [14] = tested on: MCF7; assay: Inhibition of colony formation in human MCF7 cells incubated for 24 hrs followed by medium removal and measured after 7 days by crystal violet staining based assay; format: functional, cell-based; conditions: dose 1-4 µM; procedure, shortened: as §3
# [15] = tested on: MCF7; assay: Induction of DNA damage in human MCF7 cells assessed as increase in ATM protein expression at 1 to 4 uM measured after 48 hrs by western blot analysis; format: functional, cell-based; conditions: dose 1-4 µM; procedure, shortened: as §1
# [16] = tested on: MCF7; assay: Cell cycle arrest in human MCF7 cells assessed as accumulation at G1 phase at 4 uM measured after 48 hrs by propidium iodide staining based flow cytometry (reference value: 70.09 %); format: functional
# [17] = tested on: MCF7; assay: Induction of apoptosis in human MCF7 cells assessed as increase in cleaved PARP protein expression at 1 to 4 uM measured after 48 hrs by western blot analysis; format: functional, cell-based; conditions: dose 1-4 µM; procedure, shortened: as §4
# [18] = tested on: MCF7; assay: Induction of apoptosis in human MCF7 cells assessed as increase in cleaved caspase 9 protein expression at 4 uM measured after 48 hrs in presence of cdc25c inhibitor, NSC663284 by western blot analysis; format: functional, cell-based; procedure, shortened: as §2
structure (smiles),measurement,setting,value
C[C@H]1O[C@@H](n2cnc3c(N)nc(F)nc32)[C@H](O)[C@H]1OCP(=O)([O-])[O-].[Na+].[Na+],Activity,[1],32.34%
same,Activity,[2],46.3%
same,Activity,[3],37%
same,Activity,[4],Active
same,Activity,[5],1.4%
same,Activity,[6],inactive
same,inhibition,[7],Dose-Dependent Effect
same,Activity,[8],Active
same,Activity,[9],inactive
same,Activity,[10],Active
same,Activity,[11],37.3%
same,Activity,[12],Active
same,inhibition,[13],Active
same,inhibition,[14],Dose-Dependent Effect
same,Activity,[15],Active
same,Activity,[16],41.95%
same,Activity,[17],Active
same,Activity,[18],inactive
